Hits are enriched below; roughly 2.6% of the tested compounds scored in any of these assays.
SKN-1 block = suppressors of acrylamide-induced Pgst-4::GFP reporter in worms, primary screen, SKN-1 inhibitor project, whole organism, uHTS, GFP/RFP fluorescence ratio, strain VP596; inhibition, % at 21.8 µM; 360,000 tested, 0.49% active; C. elegans VP596 Pgst-4::GFP/RFP ratio, 24 h;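 active means interference check ratio from 0.5 to 1.5 plus GFP to RFP signal ratio inhibition reaching or exceeding a fixed threshold, cut at about 30% in these data, passing the limit was not always enough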
Myeloid diff 2 = induction of myeloid progenitor differentiation, primary screen, cell-based, flow cytometry, MLPCN library. AID 624256, 2012. 360,000 tested, 1% active. calls only at 10 µM. ER-HoxA9 myeloid progenitors, lysozyme-GFP differentiation;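 active means normalized GFP-positive differentiation at or above the plate's own cutoff, the solvent-only control mean plus 3 SD; inconclusive means no clear call, values can overlap the other calls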;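 further: cells exposed to compound for four days before flow analysis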
Rin1-Abl PPI inh = inhibitors of Rin1-Abl protein binding, primary screen, biochemical, TR-FRET; Tyrosine-protein kinase ABL1 (Homo sapiens) + Ras and Rab interactor 1 (Homo sapiens), …; inhibition, % at 7.35 µM; 360,000 tested, 0.4% active; AID 588664, 2011; in the data active means inhibition above about 5%, passing the limit was not always enough
T cell modulator = modulators of CD8 T cell-vesicle binding, primary screen, mouse 2C CD8+ T cells, flow cytometry; 2C CD8+ T cell-vesicle binding; stronger effect = lower value; response (vesicle binding), % at 7 µM; 330,000 tested, 0.068% active;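 active means response, share of CD8 T cells binding vesicles, and their 90th percentile fluorescence all below set limits, cut at about 80% in these data, passing the limit was not always enough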;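 further: values below 100% mean blocked vesicle binding to the CD8+ T cells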
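Read-out – percent CD8+ FL2 mean versus row control · System – murine 2C transgenic CD8+ T lymphocytes · Times – 1.5 h cell–vesicle binding at 37 °C, then 20 min icy labelling · Control set – naked vesicles low, QL9 vesicles with vehicle high · Detection – cytometric PE anti-B7-1 and Alexa647 anti-CD8 signals after 1% paraformaldehyde fixation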
GRK2 inh = compounds blocking aptamer binding on GRK2 – biochemical, human GRK2, bead flow cytometry, HTS, primary screen. FAM-aptamer displacement from GRK2. 330,000 tested, 0.59% active. AID 488847, 2010. inhibition of aptamer binding, % at 10 µM. Beta-adrenergic receptor kinase 1 (Homo sapiens), P25098;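 active means inhibition of aptamer binding above 40%, roughly 3 SD of noise, on plates passing a quality check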;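 further: median bead fluorescence of bound FAM aptamer so fluorescent compounds give negative values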
Rce1 inh = yeast Rce1p protease inhibitors, primary screen, biochemical, fluorescence, cell-free homogeneous; yeast membranes, quenched prenylated peptide cleavage fluorescence; CAAX prenyl protease 2 (Saccharomyces cerevisiae (strain ATCC 204508 / S288c)), Q03530; 290,000 tested, 0.27% active; AID 2563, 2010; calls only;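 active means fall in fluorescence gain of 50% or more versus controls, with final raw signal at or below 3038400; inconclusive means same 50% fall but final raw signal above 3038400; inactive means fall in fluorescence gain under 50%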;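 further: plate controls were neutral control wells for no effect and wells lacking membranes for full effect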
* hit, by the source's call; i = inactive; ? = inconclusive; nt = no result given; + = active, no number.

SMILES	SKN-1 block	Myeloid diff 2	Rin1-Abl PPI inh	T cell modulator	GRK2 inh	Rce1 inh
O=C(O)CSCC(=O)Nc1ccccc1SCCS(=O)(=O)c1ccc(Cl)cc1	9.9	+	-0.8	229.1	0.0	i
CC1CCCCN1S(=O)(=O)c1ccc(C(=O)Nc2sccc2C(N)=O)cc1 (centres undefined)	40.3*	i	-2.9	459.3	0.0	i
O=C1OC(c2ccc3c(c2)OCO3)=N/C1=C\c1ccc(C(=O)O)cc1	-2.2	nt	1.2	577.3	53.0*	i
CCn1c2ccccc2c2cc(NC(=O)c3ccc(Br)o3)ccc21	28.6	+	0.4	257.0	6.0	i
O=S(=O)(c1cccc(-c2n[nH]c(=S)o2)c1)N1CCOCC1	4.5	i	-23.7	65.5	0.0	i
CCOC(=O)C1=CCC(c2cccc3ccccc23)N(S(=O)(=O)c2ccc(C)cc2)C1 (centres undefined)	3.4	i	-0.3	nt	nt	nt
CC1(c2nnc(Cc3ccccc3)o2)CC(c2cccc(F)c2)=NO1 (centres undefined)	-11.2	i	4.5	375.3	0.0	i
Cc1cc(NC(=O)C(C)SCC(=O)OCc2ccc([N+](=O)[O-])cc2)no1 (centres undefined)	-17.4	i	0.2	562.9	4.0	i
Clc1ccc(SCc2cc(-c3ccc(Cl)cc3)on2)cc1	52.6*	i	1.8	300.6	0.0	i
CCOc1cc(NS(=O)(=O)c2ccc(OC)cc2)c(OCC)cc1NC(=O)c1ccco1	5.8	+	-4.0	392.7	1.0	nt
Cc1ccccc1NC(=O)Cc1nc(COC(=O)c2ccc(S(C)(=O)=O)c([N+](=O)[O-])c2)cs1	6.9	+	3.4	313.7	0.0	nt
CCN(C(=O)COC(=O)CNS(=O)(=O)c1ccc(C)cc1)C1CCS(=O)(=O)C1 (centres undefined)	-6.5	i	3.3	nt	nt	nt
COc1cc(OC)c(CN2CCc3c([nH]c4ccccc34)C2)cc1Br	8.7	+	-2.8	281.8	0.0	i
CN(C)c1ccc(/C=N/NC(=O)CN(c2ccccc2Cl)S(C)(=O)=O)cc1Br	35.5*	i	-5.8	170.4	0.0	nt
Cc1ccccc1NC(=O)COC(=O)[C@@H]1CCCN1C(=O)c1cccs1	3.1	i	4.6	261.3	1.0	nt
Cc1ccc(Cl)cc1N1CCN(S(=O)(=O)c2c(C(=O)N3CCOCC3)c(C)n(C)c2C)CC1	-2.0	+	3.5	522.4	3.0	i
C/C=C(/C)C(=O)Nc1cccc(C2=NOC3(C2)C[C@@H](C(N)=O)N(C(=O)CC(c2ccccc2)c2ccccc2)C3)c1 (some centres undefined)	15.5	i	-0.1	927.0	7.0	i
COc1cccc(N(CC(=O)NC2CCCC2)C(=O)CCC(=O)Nc2cc(C)on2)c1	4.8	+	2.8	299.9	1.0	i
COC(=O)c1ccc(COn2c(=O)c(C)[n+]([O-])c3ccccc32)cc1	44.0*	i	-2.3	270.6	0.0	i
COc1ccc(/C=N/n2c(=O)[nH]c3c([nH]c4ccc(Br)cc43)c2=O)cc1CN1CCOCC1	37.5*	i	-4.8	204.4	0.0	i
CC(C)=CCN1CCN(Cc2cc(C(C)C)n[nH]2)CC1CCO (centres undefined)	14.6	+	1.3	460.2	2.0	i
CC(C)(C)c1ccc(OCCCC(=O)Nc2ccc(S(N)(=O)=O)cc2)cc1	1.6	+	2.5	194.9	1.0	i
COc1ccc(CC(=O)N(C)CC(=O)Nc2cccc(F)c2)cc1S(=O)(=O)N1CCOCC1	9.1	i	-3.3	266.7	0.0	i
COc1cc(C)c(CN2CCC(n3nccc3NC(=O)C3CC3)CC2)cc1C	-1.7	i	0.5	344.0	0.0	i
COc1ccc(CCNC(=O)C(NS(=O)(=O)c2ccc3c(c2)CCN3C(C)=O)C(C)C)cc1OC (centres undefined)	nt	nt	nt	281.9	4.0	i
SMILES	SKN-1 block	Myeloid diff 2	Rin1-Abl PPI inh	T cell modulator	GRK2 inh	Rce1 inh
CC(C)CN1C(=O)N(c2ccc(Cl)cc2)C(C)(O)CC1(C)C (centres undefined)	0.3	i	0.5	196.4	1.0	i
O=C1CC(C(=O)NC2CCCCC2)C2(CCCCC2)O1 (centres undefined)	20.2	i	1.2	286.5	7.0	i
C#Cc1ccc2c(c1)COc1c3ccccc3nn1-2	47.9*	i	-0.1	560.8	0.0	i
CCOC(=O)Cc1csc(NC(=O)Cc2ccc(Cl)cc2)n1	-11.0	i	3.7	886.0	1.0	i
NS(=O)(=O)c1ccc(N/C=C\C(=O)c2ccc3ccccc3c2)cc1	6.3	i	-5.0	i	49.0*	i
CC(C)NC(=O)CSc1nnc(-c2ccc(F)cc2)c2ccccc12	-1.8	i	3.5	339.9	1.0	i
COc1ccc(Nc2ccccc2N)cc1	6.9	+	-3.4	326.8	0.0	i
COc1ccc(CC(NC(C)=O)C(=O)NC2CCN(C(=O)c3cc(OC)c(OC)c(OC)c3)CC2)cc1 (centres undefined)	-7.3	i	-1.9	152.4	0.0	i
CCOP(=O)(OCC)c1nc(-c2cccc([N+](=O)[O-])c2)oc1N1CCCCC1	8.4	i	1.1	540.0	1.0	i
Cc1cccn2c(=O)c(C=NCCO)c(NCc3ccco3)nc12	-12.7	i	-1.0	368.1	3.0	i
O=C(CSc1ccc2nnc(CCNC(=O)c3ccc(F)cc3)n2n1)NCc1ccco1	6.5	i	2.1	528.9	7.0	i
COC(=O)CSc1nc(N)c2c3c(sc2n1)C(c1ccccc1)SC(c1ccccc1)C3 (centres undefined)	2.3	nt	0.6	231.1	7.0	+
CCc1ccc([C@H]2C(C(=O)O)=C[C@@H](C(C)(C)C)N2S(=O)(=O)c2ccc(C)cc2)cc1	-20.2	i	-1.6	215.7	7.0	nt
Cc1cccn2c(=O)c3cc(C(=O)NC4CCCCC4C)n(C)c3nc12 (centres undefined)	2.8	+	0.4	102.8	1.0	i
CN(Cc1ccccc1)C(=O)c1cccc(NC(=O)Cc2cccc(NC(=O)C3CCN(C(=O)C4CC4)CC3)c2)c1	4.8	+	-2.1	nt	nt	nt

Bioassay records (PubChem)
